Test results from publication PMC3863768 (Journal of medicinal chemistry, 2012).
Positions count from the first letter of the chain named.

What was measured:
[1] = target: T1, PfNMT (Plasmodium falciparum, UniProt Q9U419); test: NMT enzyme inhibition assay; assay type: biochemical, P. falciparum; conditions: for activity drop vs. 4 / lower inhibition vs. 4: compared with compound 4; for lower inhibition vs. 4: shorter or longer spacers than the methylene ester
T1 sequence (Q9U419 1-410): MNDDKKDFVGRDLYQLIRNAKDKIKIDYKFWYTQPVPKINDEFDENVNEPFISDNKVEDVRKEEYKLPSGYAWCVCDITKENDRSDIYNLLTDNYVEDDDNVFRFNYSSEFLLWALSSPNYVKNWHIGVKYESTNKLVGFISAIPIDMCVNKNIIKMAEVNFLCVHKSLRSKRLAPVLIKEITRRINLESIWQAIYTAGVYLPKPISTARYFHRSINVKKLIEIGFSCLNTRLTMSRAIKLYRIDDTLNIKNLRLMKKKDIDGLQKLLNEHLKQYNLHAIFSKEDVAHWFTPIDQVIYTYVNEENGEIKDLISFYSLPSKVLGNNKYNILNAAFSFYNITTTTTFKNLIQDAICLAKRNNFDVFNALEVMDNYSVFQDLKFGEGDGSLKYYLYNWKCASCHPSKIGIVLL
Method in brief: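 Stopped with streptavidin PVT beads in pH 4 stop solution; scintillation counted. No-inhibitor wells set 100%, no-enzyme wells 0%. Test compound 500 μM to 2 nM, in duplicate. IC50 by nonlinear regression, averaged from two independent curves.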

[2] = target: T2, HsNMT1 Y296A (Homo sapiens, UniProt P30419, Y296A); test: NMT enzyme inhibition assay; assay type: biochemical; conditions: HsNMT1 Y296A vs wild type
T2 sequence (P30419 109-496 Y296A limits assumed): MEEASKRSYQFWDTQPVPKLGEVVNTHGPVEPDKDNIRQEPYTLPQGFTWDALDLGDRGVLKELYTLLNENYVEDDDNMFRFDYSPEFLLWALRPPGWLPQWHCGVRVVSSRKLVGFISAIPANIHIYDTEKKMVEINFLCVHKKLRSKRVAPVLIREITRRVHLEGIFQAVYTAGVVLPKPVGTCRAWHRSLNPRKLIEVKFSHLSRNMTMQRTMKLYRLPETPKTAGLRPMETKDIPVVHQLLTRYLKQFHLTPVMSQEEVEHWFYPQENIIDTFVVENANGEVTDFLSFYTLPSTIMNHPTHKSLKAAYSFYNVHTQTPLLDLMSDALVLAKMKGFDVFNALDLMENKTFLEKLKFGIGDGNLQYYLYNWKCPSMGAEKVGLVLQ

[3] = target: T3, HsNMT1 (Homo sapiens, UniProt P30419); test: NMT enzyme inhibition assay; assay type: biochemical
T3 sequence (P30419 109-496 limits assumed): T2 sequence (P30419 109-496 Y296A limits assumed) with A188Y

[4] = test system: P. falciparum, 3D7 line; test: P. falciparum inhibition assay; assay type: cell-based; conditions: synchronized P. falciparum trophozoites (3D7 line)
Method in brief: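 Synchronous late-trophozoite cultures (1% parasitemia, 2% hematocrit) with test compound in 0.5% DMSO, 48 h at 37 °C. Aliquots stained with hydroethidine (1:200 dilution of 10 mg/mL stock in PBS), 20 min at 37 °C; 50,000 cells counted by flow cytometry. Untreated parasites and uninfected RBCs are the controls; % inhibition computed.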

Cc1c(C(=O)NC(C)C)oc2cccc(OC3CCNCC3)c12 [Compound 9, N-isopropyl-3-methyl-4-(piperidin-4-yloxy)benzofuran-2-carboxamide]
IC50 [1]: > 200 µM

Cc1c(C(=O)NC2CCCCC2)oc2cccc(OC3CCNCC3)c12 [Compound 10]
IC50 [1]: > 100 µM

COc1cccc(COC(=O)c2oc3cccc(OC4CCNCC4)c3c2C)c1 [Compound 26]
increase in affinity on mutation of the human NMT [2]: four- to five-fold | PfNMT inhibition (in words) [1]: comparable potency to the parent compound 4 | HsNMT1 inhibition (in words) [3]: weak inhibition

Cc1c(CCc2ccccc2)oc2cccc(OC3CCNCC3)c12 [Compound 18, 4-{[3-Methyl-2-(2-phenylethyl)-1-benzofuran-4-yl]oxy}piperidine]
PfNMT inhibition (in words) [1]: does not confer inhibitory activity

CCOC(=O)c1oc2cccc(OC3CCNCC3)c2c1C [Compound 2, Ethyl 3-methyl-4-(piperidin-4-yloxy) benzofuran-2-carboxylate]
activity improvement over 1 ([1]; PfNMT inhibition, compared with compound 1): 3 fold | selectivity over human NMT1 (in words) [3]: good human selectivity

Cc1c(-c2nc(Cc3ccccc3)no2)oc2cccc(OC3CCNCC3)c12 [Compound 25]
PfNMT inhibition (in words) [1]: promising potency

Cc1c(C(=O)/C=C/c2ccccc2)oc2cccc(OC3CCNCC3)c12 [Compound 23, (2E)-1-[3-Methyl-4-(piperidin-4-yloxy)-1-benzofuran-2-yl]-3-phenylprop-2-en-1-one]
improvement in affinity vs. 22 ([1]; PfNMT inhibition, compared with compound 22): 3 fold

Cc1c(COCc2ccccc2)oc2cccc(OC3CCNCC3)c12 [Compound 21, 4-({2-[(Benzyloxy)methyl]-3-methyl-1-benzofuran-4-yl}oxy)-piperidine]
activity drop vs. 4 ([1]; PfNMT inhibition): 40 fold

Cc1c(C(=O)OCCc2ccccc2)oc2cccc(OC3CCNCC3)c12 [Compound 7]
lower inhibition vs. 4 [1]: 10- to 100 fold

Cc1c(C(=O)CCc2ccccc2)oc2cccc(OC3CCNCC3)c12 [Compound 22]
activity drop vs. 4 ([1]; PfNMT inhibition): 40 fold

Cc1c(C(=O)OCc2ccccc2)oc2cccc(OC3CCNCC3)c12 [Compound 4]
anti-plasmodial effect in vitro (in words) [4]: highest anti-parasitic activity

O=S(=O)(Cc1ccccc1)c1cc2c(OC3CCNCC3)cccc2o1 [Compound 24, 4-{[2-(Phenylmethane)sulfonyl-1-benzofuran-4-yl]oxy}piperidine]
PfNMT inhibition (in words) [1]: dramatic loss of activity

CCOC(=O)c1oc2cccc(OCCCNCc3cccnc3)c2c1C [Compound 1, reference compound]
PfNMT inhibition (in words) [1]: moderate inhibition | selectivity over human NMT1 (in words) [3]: promising selectivity

Cc1c(C(=O)OCCCc2ccccc2)oc2cccc(OC3CCNCC3)c12 [Compound 8]
lower inhibition vs. 4 [1]: 10- to 100 fold

Cc1c(C(=O)Oc2ccccc2)oc2cccc(OC3CCNCC3)c12 [Compound 3, Phenyl 3-methyl-4-(piperidin-4-yloxy)-1-benzofuran-2-carboxylate]
lower inhibition vs. 4 [1]: 10- to 100 fold
